Experimental data as given in PMC10193561 (ACS Omega, 2023).
Values after ≈ are worked out from the molar mass of the structure shown.

How the values were obtained:
[1] = Solubility measurement in distilled water; assay type: physicochemical; settings: 37 °C, thermodynamic from solid
Outline: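 Excess solid test compound in distilled water was shaken 24 h at 37 °C (100 rpm), then centrifuged at 10,000 rpm for 10 min. Supernatant absorbance was read at 217 nm and solubility calculated from a standard curve.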

A549 cells = assay: Cell proliferation activity assay; assay type: cell-based; settings: Homo sapiens, A549, read-out: IC50 on A549 cells
Outline: (§1)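 Cells were kept in DMEM with 10% FBS and 1% penicillin–streptomycin at 37 °C and 5% CO2, and passaged with 0.25% trypsin-EDTA at 80–90% confluency. They were seeded at 5 × 10^3 cells/well, grown 24 h, then given test compound at 5, 10, 20, 40, 60, 80 or 100 μM final, with 1% DMSO as control. Read-out was MTT absorbance at 490 nm, as viability versus control. IC50 was fitted from viability data; 3–5 replicates per sample; mean ± SD of three independent experiments.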

MCF-7 cells = assay: Cell proliferation activity assay; assay type: cell-based; settings: Homo sapiens, MCF7, read-out: IC50 on MCF-7 cells
Outline: as §1

HeLa cells [2] = assay: Cell proliferation activity assay; assay type: cell-based; settings: Homo sapiens, read-out: IC50 on HeLa cells
Outline: as §1

HeLa cells [3] = assay: Annexin V/PI apoptosis assay by flow cytometry; assay type: cell-based; settings: 20 μM, 24 h, control group 6.2%

Structure (SMILES): CC(C)=CCC[C@](C)(O)[C@H]1CC[C@]2(C)[C@@H]1[C@H](O)C[C@@H]1[C@@]3(C)CC[C@H](O[C@@H]4O[C@H](CO)[C@@H](O)[C@H](O)[C@H]4O)C(C)(C)[C@@H]3CC[C@]12C [Rh2, Ginsenoside Rh2]
- solubility at 24 h [1]: 74 µg/mL (≈ 119 µM)
- IC50 (A549 cells): 85.3 µM
- IC50 (MCF-7 cells): 73.6 µM
- IC50 (HeLa cells [2]): 68 µM
- percentage of early and late apoptosis (HeLa cells [3]): 5.3%
